Assay results: paper PMC3000965 (The Journal of Biological Chemistry, 2010)

What was measured:
Purified Hela Hsp90 [1] = assay: Dissociation of [3H]17-AAG from purified Hsp90; format: binding, human
[2] = system: Hsp90 in SK-BR-3 cell lysate; assay: Association of [3H]17-AAG to Hsp90 in SK-BR-3 lysate; format: binding, human; settings: 4 °C, 10 μM 17-AAG
Hsp90 in SK-BR-3 lysates = assay: Dissociation of [3H]17-AAG from Hsp90 in SK-BR-3 lysates; format: binding, human; settings: 4 °C
Purified Hela Hsp90 [3] = assay: Association of [3H]17-AAG to purified Hsp90; format: binding, human
H1975 cells = assay: Cell growth inhibition; format: cell-based; settings: Homo sapiens, NCI-H1975, 72 h, read-out: Cell growth inhibition (GI50)
In short: (§1)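 Cells grown in RPMI 1640 with 10% FBS at 37 °C, 5% CO2. Seeded at 10,000 cells/well, held 24 h, then exposed to increasing concentrations of test compound for 72 h. Viability read by CellTiter-Glo luminescence and normalized to DMSO vehicle control to give GI50.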

[4] = Plasma and tumor PK in H1650 tumor-bearing mice; format: in vivo
In short: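 Nude mice bearing H1650 xenografts received a single i.v. dose of test compound (100 mg/kg). Plasma and tumors were collected at time points from 1 to 48 h (n = 3). Tumors were homogenized in ice-cold, nitrogen-sparged 1:1 acetonitrile : 150 mM citrate/EDTA/ascorbate, pH 3, then filtered and diluted 1:1 in citrate buffer with 25 ng/ml deuterated internal standard. Parent compound and two active metabolites were quantified by LC-MS/MS.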

Hsp90 = settings: cited from earlier work
Hsp90 in H1650 cells = assay: Hsp90 occupancy in H1650 cells; format: cell-based, human; settings: read-out: Hsp90 occupancy (EC50); H1650, 6 h incubation
In short: (§2)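 Cells were grown to 95% confluency and treated with test compound (0.01–10 μM) for 6 h at 37 °C. They were washed in cold PBS and lysed by freeze/thaw in binding buffer (20 mM Hepes pH 7.3, KCl, MgCl, EDTA, TCEP). Unbound drug was removed on prechilled spin columns. […], with total Hsp90 quantified by immunoblot against recombinant α/β standards. Average of two experiments.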

HER2 = HER2 client protein degradation by immunoblot in H1650 cells; format: cell-based, human
In short: (§3)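 H1650 cells were exposed to increasing concentrations of test compound for 6 h. They were lysed in RIPA buffer with protease inhibitors, protein was measured by BCA, and samples were run on 4–12% Bis-Tris SDS-PAGE and transferred to PVDF. Blots were probed with client-specific antibodies and detected by ECL. Bands were normalized to actin, and the fraction degraded was computed by densitometry against untreated samples.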

Hsp90 in RS4;11 cells = assay: Hsp90 occupancy in RS4; format: cell-based, human; settings: read-out: Hsp90 occupancy (EC50); RS4;11, 6 h incubation
In short: as §2

[5] = system: Hsp90 in H1650 tumor xenografts; assay: Hsp90 occupancy in H1650 tumor xenografts; format: in vivo, mice; settings: 100 mg/kg single dose
In short: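 Male athymic nude mice (6–8 weeks) carried flank xenografts from 1 × 10^7 H1650 cells. They received a single i.v. dose of test compound (100 mg/kg) and were sacrificed at time points from 1 to 48 h (n = 3; vehicle n = 2). Tumors were snap-frozen and powdered, and ~10 mg was homogenized in chilled binding buffer and clarified at 14,000 × g, 4 °C.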

cRaf = cRaf client protein degradation by immunoblot in H1650 cells; format: cell-based, human; settings: 10 μM (highest concentration tested), 6 h
In short: as §3

mEGFR [6] = assay: mEGFR protein degradation in H1650 tumor xenografts; format: in vivo, mice; settings: 100 mg/kg single dose
In short: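 Nude mice bearing H1650 flank xenografts received a single i.v. dose of test compound (100 mg/kg). They were sacrificed at time points from 1 to 48 h post dose (n = 3; vehicle n = 2). Tumors were snap-frozen in liquid nitrogen, stored at −80 °C, and EGFR protein levels in tumor tissue were assessed by immunoblot. Data are averages ± S.D.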

Hsp90 in H1975 cells = assay: Hsp90 occupancy in H1975 cells; format: cell-based, human; settings: read-out: Hsp90 occupancy (EC50); H1975, 6 h incubation
In short: as §2

mEGFR [7] = assay: mEGFR client protein degradation by immunoblot in H1650 cells; format: cell-based, human; settings: read-out: mEGFR degradation EC50, 6 h
In short: as §3

H1650 cells = assay: Cell growth inhibition; format: cell-based; settings: Homo sapiens, NCI-H1650, 72 h, read-out: Cell growth inhibition (GI50)
In short: as §1

Akt = Akt client protein degradation by immunoblot in H1650 cells; format: cell-based, human; settings: 10 μM (highest concentration tested), 6 h
In short: as §3

Hsp90 in SKOV-3 cells = assay: Hsp90 occupancy in SKOV-3 cells; format: cell-based, human; settings: read-out: Hsp90 occupancy (EC50); SKOV-3, 6 h incubation
In short: as §2

SKOV-3 cells = assay: Cell growth inhibition; format: cell-based; settings: Homo sapiens, SK-OV-3, 72 h, read-out: Cell growth inhibition (GI50)
In short: as §1

RS4;11 cells = assay: Cell growth inhibition; format: cell-based; settings: Homo sapiens, RS4-11, 72 h, read-out: Cell growth inhibition (GI50)
In short: as §1

C=CCNC1=C2C[C@@H](C)C[C@H](OC)[C@H](O)[C@@H](C)/C=C(\C)[C@H](OC(N)=O)[C@@H](OC)/C=C\C=C(/C)C(=O)NC(=CC1=O)C2=O [17-AAG, 17-allylamino-17-demethoxygeldanamycin]
dissociation t½ (Purified Hela Hsp90 [1]; 4 °C): 1680 min
dissociation half-life (Purified Hela Hsp90 [1]; 37 °C): 8 min
time at which drug binding reached equilibrium [2]: ≤ 130 min
association t½ ([2]; ∼100 nM Hsp90 in lysate): 19 min
dissociation half-life (Hsp90 in SK-BR-3 lysates): 36 h
rate of dissociation slower than rate of association (Purified Hela Hsp90 [3]; 10 μM 17-AAG at 4 °C): ~100 fold
time at which drug binding reached equilibrium (Purified Hela Hsp90 [3]; 4 °C, 10 μM 17-AAG): ≤ 40 min
association t½ (Purified Hela Hsp90 [3]; 4 °C, 10 μM 17-AAG, 100 nM Hsp90): 6 min

C=CCNc1c(O)cc2c(O)c1C[C@@H](C)C[C@H](OC)[C@H](O)[C@@H](C)/C=C(\C)[C@H](OC(N)=O)[C@@H](OC)/C=C\C=C(/C)C(=O)N2 [IPI-504]
GI50 (H1975 cells): 51 nM
IPI-504 and its metabolites in plasma ([4]; 24 h post dose, plasma): barely detectable
IPI-504 and its metabolites in tumors ([4]; 36 h post dose, 100 mg/kg, tumor): high concentrations
tumor PK concentrations of IPI-504 ([4]; at 24 to 48 h, tumor): ~1 µM
affinity for Hsp90 higher than 17-AAG (Hsp90): 50 fold
EC50 (Hsp90 in H1650 cells): 30 nM
HER2 degraded (HER2; 30 nM IPI-504, 6 h): > 90%
EC50 (HER2; read-out: HER2 degradation EC50, 6 h): 11 nM
EC50 (Hsp90 in RS4;11 cells): 644 nM
time by which Hsp90 occupancy declined to background levels [5]: ≤ 48 h
time up to which significant Hsp90 occupancy was observed [5]: up to 12 h
cRaf maximal degradation (cRaf): ≤ 42%
time after which mEGFR protein degradation was observed (mEGFR [6]): 2 h
time of re-emergence of mEGFR protein expression (mEGFR [6]): 24 h
EC50 (Hsp90 in H1975 cells): 74 nM
EC50 (mEGFR [7]): 213 nM
GI50 (H1650 cells): 37 nM
Akt maximal degradation (Akt): ≤ 54%
EC50 (Hsp90 in SKOV-3 cells): 44 nM
GI50 (SKOV-3 cells): 52 nM
GI50 (RS4;11 cells): 2000 nM
